ChEMBL document CHEMBL4007422 (J Med Chem, 2017)
The source made the active and inactive calls. No cut-off for these calls is given here.

What was measured:
[1] = target: 5-hydroxytryptamine receptor 4 (Homo sapiens) (UniProt Q13639); assay: Displacement of [3H]-GR113808 from recombinant human 5-HT4B receptor expressed in Chem1 cell membranes after 120 mins by microbeta scintillation counting analysis
[2] = target: Cytochrome P450 2D6 (Homo sapiens, UniProt P10635); assay: Inhibition of CYP2D6 in human liver microsomes in presence of NADPH by LC-MS/MS analysis
Cytochrome P450 2D6, sequence (P10635 whole entry): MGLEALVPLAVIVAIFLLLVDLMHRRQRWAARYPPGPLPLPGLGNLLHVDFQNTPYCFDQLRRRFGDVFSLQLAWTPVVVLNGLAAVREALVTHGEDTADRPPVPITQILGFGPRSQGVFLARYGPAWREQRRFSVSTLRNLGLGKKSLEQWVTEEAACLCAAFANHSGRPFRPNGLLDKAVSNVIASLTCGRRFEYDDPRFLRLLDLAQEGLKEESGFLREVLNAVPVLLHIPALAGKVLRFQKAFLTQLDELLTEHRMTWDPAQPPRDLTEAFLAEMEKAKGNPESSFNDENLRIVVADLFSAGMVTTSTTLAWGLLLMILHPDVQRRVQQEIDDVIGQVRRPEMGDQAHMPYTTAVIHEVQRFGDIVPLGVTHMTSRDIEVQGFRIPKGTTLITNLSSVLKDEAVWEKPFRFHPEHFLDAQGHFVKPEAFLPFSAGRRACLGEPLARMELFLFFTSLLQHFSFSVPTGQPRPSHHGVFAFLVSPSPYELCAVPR

[3] = Cmax in Wistar rat at 10 mg/kg, po by LC-MS/MS analysis; assay type: ADME, organism-based; set-up: dose 10 mg/kg, route oral; conditions: in vivo
[4] = Half life in Wistar rat at 10 mg/kg, iv by LC-MS/MS analysis; assay type: ADME, organism-based; conditions: in vivo
[5] = Apparent volume of distribution in Wistar rat at 10 mg/kg, iv by LC-MS/MS analysis; assay type: ADME, organism-based; conditions: in vivo, read-out: Vz
[6] = Clearance in Wistar rat at 10 mg/kg, iv by LC-MS/MS analysis; assay type: ADME, organism-based; conditions: in vivo
[7] = tested on: Rattus norvegicus; assay: Reversal of time-induced amnesia in Wistar rat at 1 to 10 mg/kg, po administered 60 mins prior to testing measured for 3 mins by object recognition test; assay type: functional, organism-based
Method in brief: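 Time-induced object recognition task in rats. Oral dosing at 1, 3 and 10 mg/kg given 60 min before the test; vehicle water for injection 1 mL/kg p.o.; n = 7−12/group. Exploration of novel versus familiar object compared by paired t-test.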

[8] = species: Homo sapiens; assay: Toxicity in human assessed as changes in QTc interval during phase-I clinical trail
[9] = target: D(3) dopamine receptor (Homo sapiens) (UniProt P35462); assay: Inhibition of recombinant human dopamine D3 receptor expressed in CHOK1 cells at 1 uM by GTPgammaS binding assay; assay type: functional, cell-based
D(3) dopamine receptor (Homo sapiens), sequence (P35462 whole entry): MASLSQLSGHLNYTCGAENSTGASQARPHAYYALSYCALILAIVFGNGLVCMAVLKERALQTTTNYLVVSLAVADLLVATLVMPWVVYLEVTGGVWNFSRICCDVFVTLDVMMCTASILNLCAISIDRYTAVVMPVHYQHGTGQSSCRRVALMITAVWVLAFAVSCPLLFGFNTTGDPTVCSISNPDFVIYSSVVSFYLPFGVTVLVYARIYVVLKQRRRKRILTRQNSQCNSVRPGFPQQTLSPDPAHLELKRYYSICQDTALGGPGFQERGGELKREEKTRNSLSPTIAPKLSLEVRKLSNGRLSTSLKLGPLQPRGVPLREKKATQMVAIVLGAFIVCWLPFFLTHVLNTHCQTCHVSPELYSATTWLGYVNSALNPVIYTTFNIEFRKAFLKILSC

[10] = target: Alpha-2A adrenergic receptor (Homo sapiens, UniProt P08913); assay: Displacement of [3H] MK-912 from human adrenergic alpha 2A receptor expressed in HT29 cells after 60 mins; assay type: cell-based
Alpha-2A adrenergic receptor, sequence (P08913 whole entry): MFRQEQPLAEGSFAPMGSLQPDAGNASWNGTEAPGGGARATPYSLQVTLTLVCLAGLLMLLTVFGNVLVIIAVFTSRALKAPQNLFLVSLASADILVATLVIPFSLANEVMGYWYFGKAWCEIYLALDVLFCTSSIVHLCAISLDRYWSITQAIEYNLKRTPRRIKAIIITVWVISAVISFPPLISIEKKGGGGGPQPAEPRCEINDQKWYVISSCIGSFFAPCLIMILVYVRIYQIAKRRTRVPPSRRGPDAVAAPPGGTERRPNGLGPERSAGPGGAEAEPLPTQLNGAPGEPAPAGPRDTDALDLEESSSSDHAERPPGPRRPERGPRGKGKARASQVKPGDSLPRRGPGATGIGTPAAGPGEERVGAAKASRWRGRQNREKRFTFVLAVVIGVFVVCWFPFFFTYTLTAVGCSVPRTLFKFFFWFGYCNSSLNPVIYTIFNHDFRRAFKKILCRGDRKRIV

[11] = target: Alpha-2C adrenergic receptor (Homo sapiens, UniProt P18825); assay: Inhibition of recombinant human adrenergic alpha 2C receptor expressed in CHO cells assessed as inhibition of 5-HT stimulated cAMP accumulation after 4 hrs by luciferase reporter gene assay; assay type: functional, cell-based
Alpha-2C adrenergic receptor, sequence (P18825 whole entry): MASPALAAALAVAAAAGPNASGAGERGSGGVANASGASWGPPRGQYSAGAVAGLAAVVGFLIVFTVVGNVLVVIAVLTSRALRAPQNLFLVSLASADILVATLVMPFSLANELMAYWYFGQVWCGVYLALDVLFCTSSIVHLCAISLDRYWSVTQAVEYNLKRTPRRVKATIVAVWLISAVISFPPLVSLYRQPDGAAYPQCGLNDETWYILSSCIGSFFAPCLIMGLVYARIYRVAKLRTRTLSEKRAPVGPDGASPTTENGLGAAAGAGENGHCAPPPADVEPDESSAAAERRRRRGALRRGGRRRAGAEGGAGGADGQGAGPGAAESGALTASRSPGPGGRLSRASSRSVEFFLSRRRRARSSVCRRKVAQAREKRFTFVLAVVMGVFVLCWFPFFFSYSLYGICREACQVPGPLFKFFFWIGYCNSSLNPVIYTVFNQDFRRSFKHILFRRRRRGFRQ

[12] = target: D(3) dopamine receptor (Rattus norvegicus, UniProt P19020); assay: Displacement of [3H] 7-OH DPAT from recombinant rat dopamine D3 receptor expressed in CHO cells after 60 mins; assay type: cell-based
D(3) dopamine receptor, sequence (P19020 whole entry): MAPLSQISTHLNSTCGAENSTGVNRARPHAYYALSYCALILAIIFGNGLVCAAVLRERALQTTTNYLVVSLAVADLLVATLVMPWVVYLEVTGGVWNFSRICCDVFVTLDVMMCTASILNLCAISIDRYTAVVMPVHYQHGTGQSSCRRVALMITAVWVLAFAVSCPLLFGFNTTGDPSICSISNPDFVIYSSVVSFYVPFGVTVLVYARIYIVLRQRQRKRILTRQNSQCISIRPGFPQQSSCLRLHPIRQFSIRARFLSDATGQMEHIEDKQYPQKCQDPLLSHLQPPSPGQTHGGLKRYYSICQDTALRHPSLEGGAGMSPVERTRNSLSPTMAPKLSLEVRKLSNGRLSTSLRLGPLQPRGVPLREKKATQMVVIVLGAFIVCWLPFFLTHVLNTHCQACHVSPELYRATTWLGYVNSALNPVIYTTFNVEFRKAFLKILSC

[13] = Apparent permeability of the compound in human Caco2 cells at 10 uM measured up to 120 mins by LC-MS/MS analysis; assay type: ADME, cell-based; conditions: Caco-2
Method in brief: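 Permeability in Caco-2 intestinal epithelial monolayers, measured apical-to-basolateral and basolateral-to-apical; efflux ratio taken as Papp(B-A)/Papp(A-B).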

[14] = Protein binding in dog plasma at 1 uM after 6 hrs by LC-MS/MS based rapid equilibrium dialysis method; assay type: ADME, cell-free, Canis lupus familiaris; conditions: read-out: PPB (converted)
Method in brief: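 Plasma protein binding in rat, dog and human plasma determined by equilibrium dialysis.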

[15] = Terminal half life in Beagle dog at 10 mg/kg, po; assay type: ADME, organism-based, Canis lupus familiaris; conditions: in vivo, read-out: beta t1/2 (converted)
Method in brief: (§1)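 Beagle dogs received 10 mg/kg p.o. and 3 mg/kg i.v. in a pharmacokinetic study. From plasma exposure the authors derived AUC0-t, terminal half-life, intravenous clearance, volume of distribution and absolute oral bioavailability.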

[16] = Volume of distribution in Beagle dog at 3 mg/kg, iv or at 10 mg/kg, po; assay type: ADME, organism-based, Canis lupus familiaris; conditions: in vivo; method in brief: as §1
[17] = target: Cytochrome P450 2C19 (Homo sapiens, UniProt P33261); assay: Inhibition of CYP2C19 in human liver microsomes using mephenytoin as substrate in presence of NADPH by LC-MS/MS analysis; assay type: ADME
Cytochrome P450 2C19, sequence (P33261 whole entry, canonical isoform): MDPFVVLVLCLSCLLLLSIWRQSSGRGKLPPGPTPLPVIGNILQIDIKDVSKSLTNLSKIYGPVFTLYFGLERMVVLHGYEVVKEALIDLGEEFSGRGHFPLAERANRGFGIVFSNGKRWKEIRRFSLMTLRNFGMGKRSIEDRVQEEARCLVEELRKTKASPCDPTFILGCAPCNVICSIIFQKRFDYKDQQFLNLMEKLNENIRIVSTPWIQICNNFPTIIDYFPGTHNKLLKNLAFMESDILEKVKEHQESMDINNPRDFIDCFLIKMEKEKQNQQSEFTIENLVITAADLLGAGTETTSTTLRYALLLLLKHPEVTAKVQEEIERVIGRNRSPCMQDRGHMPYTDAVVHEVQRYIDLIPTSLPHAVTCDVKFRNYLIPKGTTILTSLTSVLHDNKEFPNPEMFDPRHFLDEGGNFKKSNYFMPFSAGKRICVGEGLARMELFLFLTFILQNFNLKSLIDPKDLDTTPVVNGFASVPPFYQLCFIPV
Method in brief: (§2)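 Pooled human liver microsomes. IC50 determined from isoform-specific marker activities for CYP1A2, 2A6, 2B6, 2C8, 2C9, 2C19 (mephenytoin hydroxylation) and 2E1.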

[18] = target: Cytochrome P450 2C8 (Homo sapiens, UniProt P10632); assay: Inhibition of CYP2C8 in human liver microsomes in presence of NADPH by LC-MS/MS analysis; assay type: ADME; method in brief: as §2
[19] = target: Cytochrome P450 2E1 (Homo sapiens, UniProt P05181); assay: Inhibition of CYP2E1 in human liver microsomes in presence of NADPH by LC-MS/MS analysis; assay type: ADME; method in brief: as §2
Cytochrome P450 2E1, sequence (P05181 whole entry): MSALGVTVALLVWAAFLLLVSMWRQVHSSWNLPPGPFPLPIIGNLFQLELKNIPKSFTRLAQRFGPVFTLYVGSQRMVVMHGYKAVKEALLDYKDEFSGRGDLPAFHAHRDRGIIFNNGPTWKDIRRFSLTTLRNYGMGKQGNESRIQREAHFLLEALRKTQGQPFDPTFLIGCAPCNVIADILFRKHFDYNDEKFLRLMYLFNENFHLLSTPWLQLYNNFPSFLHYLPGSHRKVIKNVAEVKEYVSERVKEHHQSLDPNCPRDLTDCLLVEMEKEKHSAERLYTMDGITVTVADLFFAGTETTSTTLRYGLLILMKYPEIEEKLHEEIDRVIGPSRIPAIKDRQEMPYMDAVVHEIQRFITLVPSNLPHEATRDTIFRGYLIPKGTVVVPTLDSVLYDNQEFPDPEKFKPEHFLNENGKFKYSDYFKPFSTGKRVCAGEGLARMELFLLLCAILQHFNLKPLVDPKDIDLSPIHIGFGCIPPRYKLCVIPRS

[20] = target: Cytochrome P450 1A2 (Homo sapiens, UniProt P05177); assay: Induction of CYP1A2 activity in human hepatocytes at 0.01 to 1 uM preincubated for 3 days followed by substrate addition measured after 30 mins; assay type: ADME, cell-based; conditions: 0.5 h
Cytochrome P450 1A2, sequence (P05177 whole entry): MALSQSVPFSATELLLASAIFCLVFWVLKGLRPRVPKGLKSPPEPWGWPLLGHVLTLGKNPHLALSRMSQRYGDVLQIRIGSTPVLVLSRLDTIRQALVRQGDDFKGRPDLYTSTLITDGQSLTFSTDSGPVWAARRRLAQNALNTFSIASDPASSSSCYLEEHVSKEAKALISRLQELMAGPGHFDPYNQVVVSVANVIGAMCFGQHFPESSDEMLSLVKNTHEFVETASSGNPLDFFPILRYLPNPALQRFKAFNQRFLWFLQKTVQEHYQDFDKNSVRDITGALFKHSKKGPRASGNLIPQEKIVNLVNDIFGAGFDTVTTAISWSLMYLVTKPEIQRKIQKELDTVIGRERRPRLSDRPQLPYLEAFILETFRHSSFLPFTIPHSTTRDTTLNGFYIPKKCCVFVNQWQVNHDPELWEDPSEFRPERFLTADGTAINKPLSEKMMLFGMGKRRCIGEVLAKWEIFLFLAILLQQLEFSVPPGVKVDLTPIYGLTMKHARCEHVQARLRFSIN
Method in brief: (§3)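 Plateable human hepatocytes exposed to 0.01, 0.1 and 1.0 μM. CYP1A2, CYP2B6 and CYP3A4 induction read as both mRNA expression and enzyme activity.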

[21] = target: T1, Cytochrome P450 3A4 (Homo sapiens, UniProt P08684); assay: Induction of CYP3A4 activity in human hepatocytes at 0.01 to 1 uM preincubated for 3 days followed by substrate addition measured after 30 mins; assay type: ADME, cell-based; conditions: 0.5 h; method in brief: as §3
T1 sequence (P08684 whole entry): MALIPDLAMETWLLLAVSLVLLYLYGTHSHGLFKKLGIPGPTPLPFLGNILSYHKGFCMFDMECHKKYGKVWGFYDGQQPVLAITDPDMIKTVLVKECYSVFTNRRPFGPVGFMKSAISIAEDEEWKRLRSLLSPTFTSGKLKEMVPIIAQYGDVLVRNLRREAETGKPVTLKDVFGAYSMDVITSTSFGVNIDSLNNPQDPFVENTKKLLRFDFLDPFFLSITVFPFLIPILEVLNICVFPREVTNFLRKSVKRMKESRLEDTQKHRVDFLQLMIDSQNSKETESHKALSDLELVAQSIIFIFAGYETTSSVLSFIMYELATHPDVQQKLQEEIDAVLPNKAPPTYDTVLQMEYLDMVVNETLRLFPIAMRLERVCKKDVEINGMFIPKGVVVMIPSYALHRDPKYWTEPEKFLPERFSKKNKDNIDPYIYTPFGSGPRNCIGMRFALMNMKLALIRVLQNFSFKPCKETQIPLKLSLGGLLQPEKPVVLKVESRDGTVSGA

[22] = tested on: Rattus norvegicus; assay: Increase in acetylcholine level in Wistar rat ventral hippocampus at 3 mg/kg, po after 6 hrs by LC-MS/MS based microdialysis method; assay type: functional, organism-based
Method in brief: (§4)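 Male Wistar rats (240−300 g) fitted under isoflurane with a ventral hippocampal guide cannula (AP −5.2, ML +5.0, DV −3.8 mm from bregma). Probe (4 mm membrane) inserted 16 h before study. Perfusion with aCSF pH 7.2 at 1.5 μL/min, 2 h stabilization, five basal 20-min samples. Test agent given p.o.; donepezil and memantine (1 mg/kg s.c. each) given 30 min later in combination arms. Dialysates collected 6 h (4 h for combination), acetylcholine measured by LC-MS/MS, expressed as % of mean basal.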

[23] = tested on: Rattus norvegicus; assay: Increase in acetylcholine level in Wistar rat ventral hippocampus at 1 mg/kg, po after 6 hrs by LC-MS/MS based microdialysis method; assay type: functional, organism-based; method in brief: as §4
[24] = tested on: Rattus norvegicus; assay: Increase in acetylcholine level in Wistar rat ventral hippocampus at 1 mg/kg, po in presence of 1 mg/kg of donepezil and memantine administered sc 30 mins post compound treatment measured after 4 hrs by LC-MS/MS based microdialysis method relative to control; assay type: functional; method in brief: as §4
[25] = tested on: Rattus norvegicus; assay: Increase in acetylcholine level in Wistar rat ventral hippocampus at 3 mg/kg, po in presence of 1 mg/kg of donepezil and memantine administered sc 30 mins post compound treatment measured after 4 hrs by LC-MS/MS based microdialysis method relative to control; assay type: functional; method in brief: as §4
[26] = Solubility of the compound in water; assay type: physicochemical; conditions: buffer
[27] = tested on: Salmonella typhimurium; assay: Mutagenicity in Salmonella typhimurium TA1537 in absence of metabolic activation; assay type: toxicity; conditions: salmonella enterica subsp. enterica serovar typhimurium
[28] = tested on: Salmonella typhimurium; assay: Mutagenicity in Salmonella typhimurium TA1535 in presence of metabolic activation; assay type: toxicity; conditions: salmonella enterica subsp. enterica serovar typhimurium
[29] = tested on: Salmonella typhimurium; assay: Mutagenicity in Salmonella typhimurium TA98 in absence of metabolic activation; assay type: toxicity; conditions: salmonella enterica subsp. enterica serovar typhimurium
[30] = tested on: Salmonella typhimurium; assay: Mutagenicity in Salmonella typhimurium TA100 in presence of metabolic activation; assay type: toxicity; conditions: salmonella enterica subsp. enterica serovar typhimurium
[31] = tested on: Salmonella typhimurium; assay: Mutagenicity in Salmonella typhimurium TA100 in absence of metabolic activation; assay type: toxicity; conditions: salmonella enterica subsp. enterica serovar typhimurium
[32] = tested on: Homo sapiens; assay: Toxicity in healthy male and female human subjects administered as single ascending dose for 14 days; conditions: in vivo, 336 h
[33] = target: T1, Cytochrome P450 3A4

5-hydroxytryptamine receptor 4 (Homo sapiens), sequence (Q13639 whole entry): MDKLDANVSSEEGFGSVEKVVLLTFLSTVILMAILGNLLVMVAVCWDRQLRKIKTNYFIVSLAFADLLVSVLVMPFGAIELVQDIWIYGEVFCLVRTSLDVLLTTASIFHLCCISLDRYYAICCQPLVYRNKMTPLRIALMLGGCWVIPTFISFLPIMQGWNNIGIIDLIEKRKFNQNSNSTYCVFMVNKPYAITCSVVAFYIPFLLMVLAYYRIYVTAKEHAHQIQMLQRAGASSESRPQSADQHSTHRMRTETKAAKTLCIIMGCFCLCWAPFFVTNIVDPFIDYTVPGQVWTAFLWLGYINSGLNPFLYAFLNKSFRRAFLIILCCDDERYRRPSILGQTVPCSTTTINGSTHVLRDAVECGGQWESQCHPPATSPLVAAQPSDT

COc1ccc2c(c1)c(CN1CCN(C)CC1)cn2S(=O)(=O)c1ccccc1Br.CS(=O)(=O)O.O
Activity [1]: inactive
IC50 [2]: 13.2 µM
Cmax [3]: 272 ng/mL
half-life [4]: 57 min
Vd [5]: 4.41 L/kg
clearance [6]: 53 mL/min/kg
Activity [7]: Active
Activity [8]: Non-Toxic
inhibition [9]: > 50%
Ki [10]: 2570 nM
Kb [11]: 619 nM
Ki [12]: 616 nM
Papp at 2 h, 10 µM [13]: 19.6 ×10⁻⁶ cm/s
fraction unbound at 6 h, 1 µM [14]: 0.014
half-life [15]: 210 min
Vd [16]: 7.5 L/kg
IC50 [17]: 5.7 µM
IC50 [18]: > 10 µM
IC50 [19]: > 10 µM
Activity [20]: Not Active
Activity [21]: Not Active
Activity [22]: Active
Activity [23]: inactive
Activity [24]: 1383%
Activity [25]: 2136%
solubility [26]: 1200 mg/mL
Activity [27]: Non-Toxic
Activity [28]: Non-Toxic
Activity [29]: Non-Toxic
Activity [30]: Non-Toxic
Activity [31]: Non-Toxic
Activity [32]: Non-Toxic
IC50 [33]: 1500 nM
